The values that follow come from ChEMBL document CHEMBL1135298, “Induction of apoptosis by aryl-substituted diamines: role of aromatic group substituents and distance between nitrogens” (Bioorg Med Chem Lett, 2002).

For experiment [1], the system named is MDA-MB-231. In words: Inhibition of human breast cancer cell line MDA-MB-231 growth. The class given is functional, cell-based.
Experiment [2] concerns PC-3. In words: Inhibition of human prostate cancer cell line PC-3 growth. The experiment is classed as functional, cell-based.
For the next experiment, the system named is A-375. In words: Compound was evaluated for cytotoxic activity against human melanoma cell line A375. The class given is functional, cell-based. A digest of the protocol:
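A375 melanoma medium contained 1 mM aminoguanidine, penicillin/streptomycin, 10% FBS, 1 mM sodium pyruvate and 2 mM L-glutamine.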

The test system of experiment [3] is MDA-MB-231. In words: Compound was evaluated for cytotoxic activity against human breast cancer cell line MDA-MB-231. The experiment is classed as functional, cell-based. A digest of the protocol: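 MDA-MB-231 grown in medium with 1 mM aminoguanidine, 50 U/mL penicillin, 50 µg/mL streptomycin, 10% FBS and 2 mM L-glutamine. Drug added 24 h after plating, cells grown a further 72 h. Cell number by MTS; IC50 (µM), some values as mean ± error (n).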

The test system of a further experiment is MES-SA. In words: Compound was evaluated for cytotoxic activity against the following human cancer cell Uterine cancer cell line Mes-SA. The class given is functional, cell-based. A digest of the protocol:
(§1)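 SK-OV-3, Mes-SA and multidrug-resistant Mes-SA/Dx5 cultured in McCoy's 5A with 1 mM aminoguanidine, penicillin/streptomycin and 10% FBS.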

For experiment [4], the system named is PC-3. In words: Compound was evaluated for cytotoxic activity against human prostate cancer cell line PC-3. The experiment is classed as functional, cell-based.
The subject of another experiment is SK-OV-3. In words: Compound was evaluated for cytotoxic activity against human ovarian cancer cell line SK-OV-3. The experiment is classed as functional, cell-based. A digest of the protocol:
as §1

A further experiment has as its system SK-MEL-5. In words: Compound was evaluated for cytotoxic activity against human melanoma cell line SK-Mel-5. The experiment is classed as functional, cell-based. The gist of the method: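 SK-Mel-5 maintained in EMEM supplemented with 1 mM aminoguanidine, 50 U/mL penicillin, 50 µg/mL streptomycin and 10% FBS.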
A further experiment concerns T47D. In words: Compound was evaluated for cytotoxic activity against the following human cancer cell Breast cancer cell line T47 D. The experiment is classed as functional, cell-based. A digest of the protocol: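 T47.D in RPMI 1640 with 1 mM aminoguanidine, penicillin/streptomycin, 10% FBS, 1 mM sodium pyruvate, 2 mM L-glutamine and 0.4% insulin.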
In experiment [5] the target is Nucleic Acid. In words: ability to interact with DNA was assessed by a DNA/ethidium bromide dye displacement assay, expressed as DC50 for polydAdT. The experiment is classed as nucleic-acid assay. The gist of the method:
(§2)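 Ethidium displacement run by an adapted literature method: 2.5 µM polydAdT with 1.5 µM ethidium bromide in 3.75 mM Tris/NaCl, pH 8.0. Compound added to the DNA–dye complex; DC50 reported.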

Experiment [6] concerns Mes-SA/Dx5 (Homo sapiens). In words: Compound was evaluated for cytotoxic activity against the following human cancer cell MDR Uterine cancer cell line Mes-SA/Dx5.
Experiment [7] addresses Nucleic Acid. In words: Ability to interact with DNA was assessed by a DNA/ethidium bromide dye displacement assay, expressed as DC50 for polydAdT. The class given is nucleic-acid assay. A digest of the protocol: as §2

In general, IC50 refers to the concentration that inhibits the measured activity by half.

For the compound `N#Cc1cccc(CNCCCCNCc2cccc(C#N)c2)c1`, the IC50 with MDA-MB-231 [1] turned out to be 42 µM; with PC-3 [2], 10 µM.

As for `c1ccc2c(CNCCCCNCc3ccnc4ccccc34)ccnc2c1`, the IC50 in the experiment with MDA-MB-231 [1] was found to be 9.4 µM; in the experiment with PC-3 [2], 8.4 µM.

As for `O=[N+]([O-])c1cccc(CNCCCCNCc2cccc([N+](=O)[O-])c2)c1`, the IC50 is 18 µM with MDA-MB-231 [1] and 9 µM in the experiment with PC-3 [2].

`c1ccc(N(c2ccccc2)c2ccc(CNCCCCNCc3ccc(N(c4ccccc4)c4ccccc4)cc3)cc2)cc1`: the IC50 is 400 nM in the experiment with A-375; 620 nM in the experiment with MDA-MB-231 [3]; 0.64 µM in the experiment on MES-SA; 600 nM in the experiment on PC-3 [4]; 680 nM with SK-OV-3; 940 nM in the experiment with SK-MEL-5. In addition, the IC50 with T47D amounted to 0.65 µM; in experiment [6] it was 0.61 µM. The DC50 at Nucleic Acid [5] was 9.4 µM.

For `c1cc(CNCc2cccc3ccccc23)cc(CNCc2cccc3ccccc23)c1`, the IC50 in the experiment on MDA-MB-231 [1] stood at 19 µM; with PC-3 [2] it was 20 µM.

Consider `COc1ccc(CNCCCCNCc2ccc(OC)c3ccccc23)c2ccccc12`, for which the results for the IC50 with MDA-MB-231 [1] and in the experiment on PC-3 [2] were 2.8 µM and 3.2 µM, respectively.

`c1ccc2c(c1)Cc1cc(CNCCCCNCc3ccc4c(c3)Cc3ccccc3-4)ccc1-2`: the IC50 in the experiment on MDA-MB-231 [1] was 6.6 µM; with PC-3 [2], 1.85 µM.

Take `c1ccc2cc(CNCCCCNCc3ccc4ccccc4c3)ccc2c1`: the 50% inhibitory concentration (IC50) worked out at 2.1 µM in the experiment with MDA-MB-231 [1] and 2.5 µM with PC-3 [2].

Turning to `c1ccc2c(CNCCCCNCc3c4ccccc4cc4ccccc34)c3ccccc3cc2c1`, the IC50 with MDA-MB-231 [1] turned out to be 3.5 µM; with PC-3 [2] it was 2.7 µM.

Take `NCCCCNCc1ccc([N+](=O)[O-])cc1`: the IC50 in the experiment on MDA-MB-231 [1] worked out at 201 µM; in the experiment with PC-3 [2] it was 50 µM.

Consider `NCCCCNCc1ccccc1`, for which the results for the IC50 in the experiment on MDA-MB-231 [1] and in the experiment on PC-3 [2] were over 300 µM and 211 µM, respectively.

For the compound `CN(C)c1ccc(CNCCCCNCc2ccc(N(C)C)cc2)cc1`, the IC50 in the experiment with MDA-MB-231 [1] is 197 µM; with PC-3 [2], 56 µM.

On to `COc1ccc(CNCCCCNCc2ccc(OC)cc2)cc1`, for which the IC50 in the experiment on MDA-MB-231 [1] came to 21 µM; in the experiment with PC-3 [2] it was 6 µM.

As for `c1ccc(-c2ccc(CNCCCCCNCc3ccc(-c4ccccc4)cc3)cc2)cc1`, the IC50 was 1.3 µM in the experiment on MDA-MB-231 [1] and 0.48 µM in the experiment with PC-3 [2].

As for `c1ccc2c(CNCc3ccc(CNCc4cccc5ccccc45)cc3)cccc2c1`, the IC50 in the experiment with MDA-MB-231 [1] was 7 µM; in the experiment with PC-3 [2], 14 µM.

Take `c1ccc2c(CNCCCCNCc3cccc4ccccc34)cccc2c1`: the IC50 in the experiment with A-375 came out at 5400 nM; with MDA-MB-231 [3] it was 9100 nM; in the experiment with MES-SA it was 10.1 µM; with PC-3 [4], 10000 nM; in the experiment with SK-OV-3 it was 8500 nM; with SK-MEL-5, 4600 nM. Also, the half-inhibitory concentration (IC50) was 6.5 µM in the experiment with T47D and 7.2 µM in experiment [6]. On Nucleic Acid [7], this compound displayed a DC50 of 8.7 µM.

Take `c1ccc2c(CNCCCCCNCc3cccc4ccccc34)cccc2c1`: the IC50 in the experiment on MDA-MB-231 [1] amounted to 8.3 µM; in the experiment with PC-3 [2] it was 6.5 µM.

Consider `c1ccc(-c2ccc(CNCCCCNCc3ccc(-c4ccccc4)cc3)cc2)cc1`, for which the IC50 with A-375 worked out at 590 nM; in the experiment on MDA-MB-231 [3], 1920 nM; in the experiment on PC-3 [4], 770 nM; in the experiment with SK-OV-3 it was 740 nM.

With `N#Cc1ccc(CNCCCCNCc2ccc(C#N)cc2)cc1`, the IC50 was found to be 84 µM with MDA-MB-231 [1] and 22 µM in the experiment on PC-3 [2].

Turning to `c1ccc2c(CNCCCNCc3cccc4ccccc34)cccc2c1`, the IC50 worked out at 5.1 µM with MDA-MB-231 [1] and 4.3 µM with PC-3 [2].

On to `[N-]=[N+]=Nc1cccc(CNCCCCNCc2cccc(N=[N+]=[N-])c2)c1`, for which the IC50 in the experiment on MDA-MB-231 [1] was 19 µM; in the experiment on PC-3 [2] it was 15 µM.

In the case of `Clc1ccc(CNCCCCNCc2ccc(Cl)c(Cl)c2)cc1Cl`, the IC50 stood at 65 µM in the experiment on MDA-MB-231 [1] and 20 µM with PC-3 [2].

On to `O=[N+]([O-])c1ccc(CNCCCCNCc2ccc([N+](=O)[O-])cc2)cc1`, for which the IC50 in the experiment on MDA-MB-231 [1] worked out at 205 µM; in the experiment with PC-3 [2] it was 143 µM.

Consider `c1ccc2c(CCNCCCCNCCc3cccc4ccccc34)cccc2c1`, for which the half-maximal inhibitory concentration (IC50) amounted to 25 µM with MDA-MB-231 [1] and 37 µM with PC-3 [2].

Take `NCCCCNCc1cccc2ccccc12`: the half-maximal inhibitory concentration (IC50) was over 300 µM in the experiment on MDA-MB-231 [1] and 211 µM in the experiment with PC-3 [2].

On to `c1cc2c(cc1CNCCCCNCc1ccc3c(c1)OCO3)OCO2`, for which the IC50 with MDA-MB-231 [1] is 70 µM; in the experiment on PC-3 [2] it was 56 µM.

On to `COc1cc(CNCCCCNCc2cc(OC)c(OC)c(OC)c2)cc(OC)c1OC`, for which the IC50 in the experiment with MDA-MB-231 [1] and in the experiment on PC-3 [2] was 58 µM each time.

Consider `CC(CCC(C)NCc1cccc2ccccc12)NCc1cccc2ccccc12` (stereo not given), for which the IC50 came to 5 µM with MDA-MB-231 [1] and 7 µM with PC-3 [2].

Regarding `c1ccc2c(CNCCCCNCc3c[nH]c4ccccc34)c[nH]c2c1`, the 50% inhibitory concentration (IC50) in the experiment on MDA-MB-231 [1] was 77 µM; in the experiment on PC-3 [2], 51 µM.

For `Nc1ccccc1CNCCCCNCc1ccccc1N`, the IC50 with MDA-MB-231 [1] is 146 µM; in the experiment with PC-3 [2] it was 98 µM.

In the case of `c1ccc(-c2ccc(CNCCCNCc3ccc(-c4ccccc4)cc3)cc2)cc1`, the values for the IC50 in the experiment on MDA-MB-231 [1] and in the experiment with PC-3 [2] were 2 µM and 0.8 µM, respectively.

Turning to `Nc1cccc(CNCCCCNCc2cccc(N)c2)c1`, the IC50 with MDA-MB-231 [1] and in the experiment with PC-3 [2] was over 300 µM throughout.

Regarding `O=[N+]([O-])c1ccccc1CNCCCCNCc1ccccc1[N+](=O)[O-]`, the IC50 in the experiment with MDA-MB-231 [1] stood at 62 µM; with PC-3 [2], 23 µM.

Take `O=C1c2cccc3cccc(c23)C(=O)N1CCNCCCNCCN1C(=O)c2cccc3cccc(c23)C1=O` [ELINAFIDE]: the IC50 with MDA-MB-231 [1] was determined as 0.06 µM; in the experiment with PC-3 [2], 0.07 µM.

In turn, `Cn1cc(NC(=O)c2cc(NC(=O)c3cc(NC=O)cn3C)cn2C)cc1C(=O)NCCC(=N)N` [STALLIMYCIN] yielded a DC50 at Nucleic Acid [5] of 44 µM.
